Reference: ChEMBL document CHEMBL2177087, “Bivalent ligands targeting multiple pathological factors involved in Alzheimer's disease” (ACS Med Chem Lett, 2012)
pEC50: −log10 of the molar value. Calls of active or inactive are those of the source. No cut-off for these calls is given here.

Tests used:
MC65 [1] = test: Neuroprotective activity in tetracycline-removed human MC65 cells assessed as protection against amyloid beta aggregate-induced cytotoxicity at 0.3 uM after 72 hrs by MTT assay; type: functional, cell-based
Procedure, shortened: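 Single-concentration screen: MC65 cells given 0.3 μM compound under +TC or −TC conditions for 72 h, viability read by MTT. Reported as mean percentage viability (n = 3) relative to parallel +TC cultures at 100%; error bars SEM.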

MC65 [2] = test: Antioxidant activity in tetracycline-removed human MC65 cells assessed as suppression of oxidative stress at 0.1 to 3 uM after 48 hrs by DCFH-DA assay; type: functional, cell-based
Procedure, shortened: (§1)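 MC65 human neuroblastoma cells dosed under +TC or −TC (TC withdrawn) for 48 h, then loaded with 25 μM DCFH-DA. Cellular fluorescence measured by flow cytometry. Expressed as mean percentage of fluorescence intensity (n = 3), parallel +TC cultures set at 100%; error bars SEM.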

[3] = Neuroprotective activity in tetracycline-removed human MC65 cells assessed as protection against amyloid beta aggregate-induced cytotoxicity after 72 hrs by MTT assay; type: functional, cell-based; conditions: MC65, 72 h
Procedure, shortened: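 MC65 cells kept in +TC or −TC medium with compound across a concentration series for 72 h; viability by MTT. Mean percentage viability (n = 3), parallel +TC cultures as 100%, SEM error bars; EC50 taken from dose–response.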

MC65 [4] = test: Effect on C99 expression in tetracycline-removed human MC65 cells at 0.3 to 1 uM after 30 hrs by Western blot analysis; type: functional, cell-based
MC65 [5] = test: Inhibition of amyloid beta oligomer production in tetracycline-removed human MC65 cells after 30 hrs by Western blot analysis; type: functional, cell-based
Procedure, shortened: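 Compounds added immediately after tetracycline removal, MC65 cells cultured 30 h. Lysates Western blotted with 6E10 antibody; three oligomer bands quantified by densitometry, normalized to α-tubulin, and expressed relative to −TC control set at 100%. Image from one of two independent experiments.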

[6] = Binding affinity to Cu2+ assessed as formation of metal complexes at 50 uM after 10 mins by UV-vis spectrum analysis; type: physicochemical
Procedure, shortened: (§2)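 50 μM compound incubated with 60 μM CuSO4, FeCl2 or ZnCl2 at room temperature for 10 min. UV−vis spectrum recorded from 300 to 550 nm; complexation judged from spectral change versus metal-free spectrum.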

[7] = Binding affinity to Zn2+ assessed as formation of metal complexes at 50 uM after 10 mins by UV-vis spectrum analysis; type: physicochemical; procedure, shortened: as §2
MC65 [8] = test: Antioxidant activity in tetracycline-removed human MC65 cells assessed as suppression of oxidative stress after 48 hrs by DCFH-DA assay; type: functional, cell-based; procedure, shortened: as §1
[9] = Binding affinity to Fe2+ assessed as formation of metal complexes at 50 uM after 10 mins by UV-vis spectrum analysis; type: physicochemical; procedure, shortened: as §2
[10] = Antioxidant activity in tetracycline-removed human MC65 cells assessed as suppression of oxidative stress at 0.1 uM after 48 hrs by DCFH-DA assay; type: functional; procedure, shortened: as §1

COc1cc(/C=C/C(=O)/C(Cc2cn(CCCCNC(=O)COCC(=O)NCCCCN[C@H]3CC[C@@]4(C)C(=CC[C@H]5[C@@H]6CC[C@H]([C@H](C)CCCC(C)C)[C@@]6(C)CC[C@@H]54)C3)nn2)=C(O)/C=C/c2ccc(O)c(OC)c2)ccc1O
Activity (MC65 [1]): Active | Activity (MC65 [2]): Active | pEC50 [3]: 6.80 | Activity (MC65 [4]): inactive | inhibition (MC65 [5]): Dose-dependent effect

COc1cc(/C=C/C(=O)/C=C(O)/C=C/c2ccc(OCc3cn(CCCCNC(=O)COCC(=O)NCCCCN[C@H]4CC[C@@]5(C)C(=CC[C@H]6[C@@H]7CC[C@H]([C@H](C)CCCC(C)C)[C@@]7(C)CC[C@@H]65)C4)nn3)c(OC)c2)ccc1O
Activity (MC65 [1]): Active

COc1cc(/C=C/C(=O)/C=C(O)/C=C/c2ccc(OCc3cn(CCCCCCNC(=O)COCC(=O)NCCCCCCN[C@H]4CC[C@@]5(C)C(=CC[C@H]6[C@@H]7CC[C@H]([C@H](C)CCCC(C)C)[C@@]7(C)CC[C@@H]65)C4)nn3)c(OC)c2)ccc1O
Activity (MC65 [1]): Active

COc1cc(/C=C/C(=O)/C=C(O)/C=C/c2ccc(OCc3cn(CCNC(=O)COCC(=O)NCCCCN[C@H]4CC[C@@]5(C)C(=CC[C@H]6[C@@H]7CC[C@H]([C@H](C)CCCC(C)C)[C@@]7(C)CC[C@@H]65)C4)nn3)c(OC)c2)ccc1O
Activity (MC65 [1]): Active

COc1cc(/C=C/C(=O)/C=C(O)/C=C/c2ccc(OCc3cn(CCCC(=O)NCCCCN[C@H]4CC[C@@]5(C)C(=CC[C@H]6[C@@H]7CC[C@H]([C@H](C)CCCC(C)C)[C@@]7(C)CC[C@@H]65)C4)nn3)c(OC)c2)ccc1O
Activity (MC65 [1]): Active

COc1cc(/C=C/C(=O)/C=C(O)/C=C/c2ccc(OCc3cn(CCCCCCNC(=O)COCC(=O)NCCCCN[C@H]4CC[C@@]5(C)C(=CC[C@H]6[C@@H]7CC[C@H]([C@H](C)CCCC(C)C)[C@@]7(C)CC[C@@H]65)C4)nn3)c(OC)c2)ccc1O
Activity (MC65 [1]): Active

COc1cc(/C=C/C(=O)/C(Cc2cn(CCCCCCNC(=O)COCC(=O)NCCCCCCN[C@H]3CC[C@@]4(C)C(=CC[C@H]5[C@@H]6CC[C@H]([C@H](C)CCCC(C)C)[C@@]6(C)CC[C@@H]54)C3)nn2)=C(O)/C=C/c2ccc(O)c(OC)c2)ccc1O
Activity (MC65 [1]): Active

COc1cc(/C=C/C(=O)/C(Cc2cn(CCNC(=O)COCC(=O)NCCCCN[C@H]3CC[C@@]4(C)C(=CC[C@H]5[C@@H]6CC[C@H]([C@H](C)CCCC(C)C)[C@@]6(C)CC[C@@H]54)C3)nn2)=C(O)/C=C/c2ccc(O)c(OC)c2)ccc1O
Activity [6]: Active | Activity (MC65 [1]): Active | Activity [7]: Active | Activity (MC65 [8]): Dose-dependent effect | pEC50 [3]: 7.08 | Activity [9]: Active | Activity [10]: 35% | Activity (MC65 [4]): inactive | inhibition (MC65 [5]): Dose-dependent effect

COc1cc(/C=C/C(=O)/C(Cc2cn(CCCC(=O)NCCCCN[C@H]3CC[C@@]4(C)C(=CC[C@H]5[C@@H]6CC[C@H]([C@H](C)CCCC(C)C)[C@@]6(C)CC[C@@H]54)C3)nn2)=C(O)/C=C/c2ccc(O)c(OC)c2)ccc1O
Activity (MC65 [1]): Active

COc1cc(/C=C/C(=O)/C(Cc2cn(CCCCCCNC(=O)COCC(=O)NCCCCN[C@H]3CC[C@@]4(C)C(=CC[C@H]5[C@@H]6CC[C@H]([C@H](C)CCCC(C)C)[C@@]6(C)CC[C@@H]54)C3)nn2)=C(O)/C=C/c2ccc(O)c(OC)c2)ccc1O
Activity (MC65 [1]): Active | Activity (MC65 [2]): Active | pEC50 [3]: 6.52 | Activity (MC65 [4]): inactive | inhibition (MC65 [5]): Dose-dependent effect

COc1cc(/C=C/C(=O)/C(Cc2cn(CCCCCCNC(=O)CCNC(=O)CCNC(=O)CO[C@H]3CC[C@@]4(C)C(=CC[C@H]5[C@@H]6CC[C@H]([C@H](C)CCCC(C)C)[C@@]6(C)CC[C@@H]54)C3)nn2)=C(O)/C=C/c2ccc(O)c(OC)c2)ccc1O
Activity [6]: Active | Activity [7]: Not Active | pEC50 [3]: 5.52 | Activity [9]: Active
